Test results published in ChEMBL document CHEMBL1148220, “Antineoplastic agents. 529. Isolation and structure of nootkastatins 1 and 2 from the Alaskan yellow cedar Chamaecyparis nootkatensis” (2004).
Converted amounts (≈) assume the structure as drawn. The source made the active and inactive calls. No cut-off for these calls is given here.

Experiments:
Cryptococcus neoformans [1] = test: Antimicrobial activity against Cryptococcus neoformans ATCC 90122 after 24 hrs by broth microdilution assay in presence of 25% human serum; format: functional; conditions: ATCC 90112, 24 h, in the assay text read “ATCC 90112” for “ATCC 90122”
Procedure, shortened: (§1)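 For yeasts, NCCLS broth microdilution was run in medium supplemented with 25% heat-inactivated, filter-sterilized normal human serum. Compounds were reconstituted in sterile DMSO and diluted in medium just before the assay. MIC was the lowest concentration giving optically clear wells.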

Candida albicans [2] = test: Antimicrobial activity against Candida albicans ATCC 90028 after 48 hrs by broth microdilution assay in presence of 25% human serum; format: functional; conditions: ATCC 90028, 48 h; procedure, shortened: as §1
Staphylococcus aureus [3] = test: Antimicrobial activity against Staphylococcus aureus ATCC 29213 after 24 hrs by broth microdilution assay in presence of 25% human serum; format: functional; conditions: ATCC 29213, 24 h
Procedure, shortened: (§2)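 Bacteria were tested by NCCLS broth microdilution in medium containing 25% heat-inactivated, filter-sterilized normal human serum. Compounds were dissolved in sterile DMSO and diluted in medium immediately before use. MIC was the lowest concentration with no visible growth (optically clear). Assays were repeated on separate days.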

Streptococcus pneumoniae [4] = test: Antimicrobial activity against Streptococcus pneumoniae ATCC 6303 after 24 hrs by broth microdilution assay in presence of 25% human serum; format: functional; conditions: ATCC 6303, 24 h; procedure, shortened: as §2
Enterococcus faecalis [5] = test: Antimicrobial activity against Enterococcus faecalis ATCC 29212 after 24 hrs by broth microdilution assay in presence of 25% human serum; format: functional; conditions: ATCC 29212, 24 h; procedure, shortened: as §2
Micrococcus luteus [6] = test: Antimicrobial activity against Micrococcus luteus Presque Isle 456 after 24 hrs by broth microdilution assay in presence of 25% human serum; format: functional; procedure, shortened: as §2
Escherichia coli [7] = test: Antimicrobial activity against Escherichia coli ATCC 25922 after 24 hrs by broth microdilution assay in presence of 25% human serum; format: functional; conditions: ATCC 25922, 24 h; procedure, shortened: as §2
Enterobacter cloacae [8] = test: Antimicrobial activity against Enterobacter cloacae ATCC 13047 after 24 hrs by broth microdilution assay in presence of 25% human serum; format: functional; conditions: ATCC 13047, 24 h; procedure, shortened: as §2
[9] = tested on: Stenotrophomonas maltophilia; test: Antimicrobial activity against Stenotrophomonas maltophilia ATCC 13637 after 24 hrs by broth microdilution assay in presence of 25% human serum; format: functional; conditions: ATCC 13637, 24 h; procedure, shortened: as §2
Neisseria gonorrhoeae [10] = test: Antimicrobial activity against Neisseria gonorrhoeae ATCC 49226 after 24 hrs by broth microdilution assay in presence of 25% human serum; format: functional; conditions: ATCC 49226, 24 h; procedure, shortened: as §2
Cryptococcus neoformans [11] = test: Antimicrobial activity against fluconazole-resistant Cryptococcus neoformans after 48 hrs by broth microdilution assay in presence of 25% human serum; format: functional
Nakaseomyces glabratus [12] = test: Antimicrobial activity against Candida glabrata after 48 hrs by broth microdilution assay in presence of 25% human serum; format: functional; procedure, shortened: as §1
Staphylococcus aureus [13] = test: Antimicrobial activity against methicillin-resistant Staphylococcus aureus after 24 hrs by broth microdilution assay in presence of 25% human serum; format: functional
Procedure, shortened: as §2, with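 “Bacterial” for “Bacteria were tested by”, “microdilution run” for “microdilution”, “with” for “containing”, “taken up” for “dissolved”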

[14] = tested on: Staphylococcus epidermidis; test: Antimicrobial activity against Staphylococcus epidermidis ATCC 49461 after 24 hrs by broth microdilution assay in presence of 25% human serum; format: functional; conditions: ATCC 49461, 24 h; procedure, shortened: as §2
Streptococcus pneumoniae [15] = test: Antimicrobial activity against penicillin-resistant Streptococcus pneumoniae after 24 hrs by broth microdilution assay in presence of 25% human serum; format: functional
Procedure, shortened: as §2, with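 “Bacterial” for “Bacteria were tested by”, “microdilution run” for “microdilution”, “with” for “containing”, “taken up” for “dissolved”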

Streptococcus pyogenes [16] = test: Antimicrobial activity against penicillin-resistant Streptococcus pyogenes after 24 hrs by broth microdilution assay in presence of 25% human serum; format: functional
Procedure, shortened: as §2, with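 “Bacterial” for “Bacteria were tested by”, “microdilution run” for “microdilution”, “with” for “containing”, “taken up” for “dissolved”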

Enterococcus faecium [17] = test: Antimicrobial activity against vancomycin-resistant Enterococcus faecium after 24 hrs by broth microdilution assay in presence of 25% human serum; format: functional
Procedure, shortened: as §2, with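 “Bacterial” for “Bacteria were tested by”, “microdilution run” for “microdilution”, “with” for “containing”, “taken up” for “dissolved”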

Rhodococcus sp. [18] = test: Antimicrobial activity against Rhodococcus sp. after 24 hrs by broth microdilution assay in presence of 25% human serum; format: functional; conditions: Rhodococcus sp. (in: high G+C Gram-positive bacteria); procedure, shortened: as §2
MCF7 = test: Cytotoxicity against human MCF7 cells after 48 hrs by SRB assay; format: functional; conditions: MCF7, 48 h
P388 = test: Cytotoxicity against mouse P388 cells; format: functional; conditions: read-out: ED50 (the source's name)
BXPC-3 = test: Cytotoxicity against human BxPC3 cells after 48 hrs by SRB assay; format: functional; conditions: BXPC-3, 48 h
SF-268 = test: Cytotoxicity against human SF268 cells after 48 hrs by SRB assay; format: functional; conditions: SF-268, 48 h
NCI-H460 = test: Cytotoxicity against human NCI-H460 cells after 48 hrs by SRB assay; format: functional; conditions: NCI-H460, 48 h
KM-20L2 = test: Cytotoxicity against human KM20L2 cells after 48 hrs by SRB assay; format: functional; conditions: KM-20L2, 48 h
DU-145 = test: Cytotoxicity against human DU145 cells after 48 hrs by SRB assay; format: functional; conditions: DU-145, 48 h
Cryptococcus neoformans [19] = test: Antimicrobial activity against Cryptococcus neoformans ATCC 90122 after 24 hrs by broth microdilution assay; format: functional; conditions: ATCC 90112, 24 h, in the assay text read “ATCC 90112” for “ATCC 90122”
Procedure, shortened: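 Yeasts were tested by NCCLS broth microdilution. Compounds were dissolved in a small volume of sterile DMSO and diluted in the appropriate medium immediately before testing. MIC was the lowest concentration inhibiting all visible growth (optically clear). Assays were repeated on separate days.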

Candida albicans [20] = test: Antimicrobial activity against Candida albicans ATCC 90028 at 64 ug/mL after 48 hrs by broth microdilution assay; format: functional, organism-based
Staphylococcus aureus [21] = test: Antimicrobial activity against Staphylococcus aureus ATCC 29213 after 24 hrs by broth microdilution assay; format: functional; conditions: ATCC 29213, 24 h
Procedure, shortened: (§3)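 Bacterial MICs were determined by NCCLS broth microdilution. Compounds were dissolved in a small volume of sterile DMSO and diluted in the appropriate medium just before testing. MIC was the lowest concentration giving no visible growth (optically clear). Assays were repeated on separate days.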

Streptococcus pneumoniae [22] = test: Antimicrobial activity against Streptococcus pneumoniae ATCC 6303 after 24 hrs by broth microdilution assay; format: functional; conditions: ATCC 6303, 24 h; procedure, shortened: as §3
Enterococcus faecalis [23] = test: Antimicrobial activity against Enterococcus faecalis ATCC 29212 after 24 hrs by broth microdilution assay; format: functional; conditions: ATCC 29212, 24 h; procedure, shortened: as §3
Micrococcus luteus [24] = test: Antimicrobial activity against Micrococcus luteus Presque Isle 456 after 24 hrs by broth microdilution assay; format: functional; procedure, shortened: as §3
Escherichia coli [25] = test: Antimicrobial activity against Escherichia coli ATCC 25922 at 64 ug/mL after 24 hrs by broth microdilution assay; format: functional, organism-based
Enterobacter cloacae [26] = test: Antimicrobial activity against Enterobacter cloacae ATCC 13047 at 64 ug/mL after 24 hrs by broth microdilution assay; format: functional, organism-based
[27] = tested on: Stenotrophomonas maltophilia; test: Antimicrobial activity against Stenotrophomonas maltophilia ATCC 13637 at 64 ug/mL after 24 hrs by broth microdilution assay; format: functional, organism-based
Neisseria gonorrhoeae [28] = test: Antimicrobial activity against Neisseria gonorrhoeae ATCC 49226 at 64 ug/mL after 24 hrs by broth microdilution assay; format: functional; conditions: ATCC 49226, 24 h
Cryptococcus neoformans [29] = test: Antimicrobial activity against fluconazole-resistant Cryptococcus neoformans after 48 hrs by broth microdilution assay; format: functional
Procedure, shortened: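 Yeast broth microdilution following NCCLS. Compounds were dissolved in sterile DMSO and diluted in medium immediately before testing. MIC was the lowest concentration leaving the well optically clear, with no visible growth.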

Nakaseomyces glabratus [30] = test: Antimicrobial activity against Candida glabrata at 64 ug/mL after 48 hrs by broth microdilution assay; format: functional, organism-based
Staphylococcus aureus [31] = test: Antimicrobial activity against methicillin-resistant Staphylococcus aureus after 24 hrs by broth microdilution assay; format: functional
Procedure, shortened: (§4)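 NCCLS broth microdilution for bacteria. Compounds were dissolved in a small volume of sterile DMSO and diluted in medium just before testing. MIC was the lowest concentration giving no visible growth (optically clear). Assays were repeated on separate days.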

[32] = tested on: Staphylococcus epidermidis; test: Antimicrobial activity against Staphylococcus epidermidis ATCC 49461 after 24 hrs by broth microdilution assay; format: functional; conditions: ATCC 49461, 24 h; procedure, shortened: as §3
Streptococcus pneumoniae [33] = test: Antimicrobial activity against penicillin-resistant Streptococcus pneumoniae after 24 hrs by broth microdilution assay; format: functional; procedure, shortened: as §4
Streptococcus pyogenes [34] = test: Antimicrobial activity against penicillin-resistant Streptococcus pyogenes after 24 hrs by broth microdilution assay; format: functional; procedure, shortened: as §4
Enterococcus faecium [35] = test: Antimicrobial activity against vancomycin-resistant Enterococcus faecium after 24 hrs by broth microdilution assay; format: functional; procedure, shortened: as §4
Rhodococcus sp. [36] = test: Antimicrobial activity against Rhodococcus sp. after 24 hrs by broth microdilution assay; format: functional; conditions: Rhodococcus sp. (in: high G+C Gram-positive bacteria); procedure, shortened: as §3

CO[C@@H]1C[C@H]2C(C)(C)CCC[C@]2(C)c2ccc(O)c(C(C)C)c21
MIC (Cryptococcus neoformans [1]): > 64 µg/mL | MIC (Candida albicans [2]): > 64 µg/mL | MIC (Staphylococcus aureus [3]): > 64 µg/mL | MIC (Streptococcus pneumoniae [4]): > 64 µg/mL | MIC (Enterococcus faecalis [5]): > 64 µg/mL | MIC (Micrococcus luteus [6]): > 64 µg/mL | MIC (Escherichia coli [7]): > 64 µg/mL | MIC (Enterobacter cloacae [8]): > 64 µg/mL | MIC [9]: > 64 µg/mL | MIC (Neisseria gonorrhoeae [10]): > 64 µg/mL | MIC (Cryptococcus neoformans [11]): > 64 µg/mL | MIC (Nakaseomyces glabratus [12]): > 64 µg/mL | MIC (Staphylococcus aureus [13]): > 64 µg/mL | MIC [14]: > 64 µg/mL | MIC (Streptococcus pneumoniae [15]): > 64 µg/mL | MIC (Streptococcus pyogenes [16]): > 64 µg/mL | MIC (Enterococcus faecium [17]): > 64 µg/mL | MIC (Rhodococcus sp. [18]): > 64 µg/mL | GI50 (MCF7): 1.5 µg/mL (≈ 4.74 µM) | EC50 (P388): > 10 µg/mL | GI50 (BXPC-3): 1.5 µg/mL (≈ 4.74 µM) | GI50 (SF-268): 1.9 µg/mL (≈ 6 µM) | GI50 (NCI-H460): 1.8 µg/mL (≈ 5.69 µM) | GI50 (KM-20L2): 1.6 µg/mL (≈ 5.06 µM) | GI50 (DU-145): 1.7 µg/mL (≈ 5.37 µM) | MIC (Cryptococcus neoformans [19]): 8 µg/mL (≈ 25.3 µM) | Activity (Candida albicans [20]): inactive | MIC (Staphylococcus aureus [21]): 4 µg/mL (≈ 12.6 µM) | MIC (Streptococcus pneumoniae [22]): 8 µg/mL (≈ 25.3 µM) | MIC (Enterococcus faecalis [23]): 4 µg/mL (≈ 12.6 µM) | MIC (Micrococcus luteus [24]): 2 µg/mL (≈ 6.32 µM) | Activity (Escherichia coli [25]): inactive | Activity (Enterobacter cloacae [26]): inactive | Activity [27]: inactive | MIC (Neisseria gonorrhoeae [28]): 4 µg/mL (≈ 12.6 µM) | MFC (Cryptococcus neoformans [29]): 4 µg/mL (≈ 12.6 µM) | MIC (Cryptococcus neoformans [29]): 4 µg/mL (≈ 12.6 µM) | Activity (Nakaseomyces glabratus [30]): inactive | MBC (Staphylococcus aureus [31]): 8 µg/mL (≈ 25.3 µM) | MIC (Staphylococcus aureus [31]): 4 µg/mL (≈ 12.6 µM) | MBC [32]: 16 µg/mL (≈ 50.6 µM) | MIC [32]: 2 µg/mL (≈ 6.32 µM) | MBC (Streptococcus pneumoniae [33]): 16 µg/mL (≈ 50.6 µM) | MIC (Streptococcus pneumoniae [33]): 16 µg/mL (≈ 50.6 µM) | MBC (Streptococcus pyogenes [34]): 32 µg/mL (≈ 101 µM) | MIC (Streptococcus pyogenes [34]): 16 µg/mL (≈ 50.6 µM) | MBC (Enterococcus faecium [35]): 4 µg/mL (≈ 12.6 µM) | MIC (Enterococcus faecium [35]): 4 µg/mL (≈ 12.6 µM) | MBC (Rhodococcus sp. [36]): 8 µg/mL (≈ 25.3 µM) | MIC (Rhodococcus sp. [36]): 2 µg/mL (≈ 6.32 µM)
